The target of one data set is T1, Streptokinase (Streptococcus pyogenes, UniProt P96471).
T1 sequence (P96471 whole entry): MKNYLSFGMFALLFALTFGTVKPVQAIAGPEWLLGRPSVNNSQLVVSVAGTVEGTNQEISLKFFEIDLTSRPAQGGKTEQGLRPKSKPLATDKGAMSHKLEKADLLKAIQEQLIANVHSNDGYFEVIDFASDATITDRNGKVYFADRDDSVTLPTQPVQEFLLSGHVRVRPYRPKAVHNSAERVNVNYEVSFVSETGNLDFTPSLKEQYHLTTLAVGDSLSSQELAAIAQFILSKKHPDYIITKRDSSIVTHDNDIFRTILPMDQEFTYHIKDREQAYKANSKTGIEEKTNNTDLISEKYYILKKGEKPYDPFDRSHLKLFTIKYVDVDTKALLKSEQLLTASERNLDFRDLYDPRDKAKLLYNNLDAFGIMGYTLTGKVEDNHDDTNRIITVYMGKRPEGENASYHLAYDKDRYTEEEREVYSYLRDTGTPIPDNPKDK
Kind of data set: Inhibition of Streptococcus pyogenes UMAA2616 streptokinase assessed as plasmin activity in human plasma after 24 hrs by colorimetric analysis. Put shortly: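 GAS culture grown 24 h with test compound (5 μM for ratio data); culture supernatant mixed with human plasma and resulting plasmin activity read as turnover of plasmin-specific chromogenic substrate at A405. Reported as SK activity relative to DMSO-treated control culture; IC50 taken as concentration giving 50% of maximal inhibition of SK expression; ± standard deviation.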

Another data set concerns Streptococcus pyogenes. Put plainly: Growth inhibition of Streptococcus pyogenes UMAA2616 at 50 uM after 24 hrs relative to control. Format: organism-based.
Data set [1] addresses T2, Streptokinase (Streptococcus pyogenes) (UniProt P96471).
T2 sequence (whole entry): T1 sequence (P96471 whole entry)
Put plainly: Inhibition of Streptococcus pyogenes UMAA2616 streptokinase assessed as plasmin activity in human plasma at 5 uM after 24 hrs by colorimetric analysis relative to control. The gist of the method:
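GAS cultures incubated 24 hours with 5 μM compound. Culture supernatant was mixed with human plasma, and the resulting plasmin activity was followed by turnover of a plasmin-specific chromogenic substrate, read as absorbance at 405 nm. Value is the activity of the treated culture divided by that of a DMSO-treated control culture, ± standard deviation.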

Molecules are shown by their SMILES.

Broadly, the IC50 is the concentration at which inhibition is half-maximal.

For `C#CCOCCSc1nc2c(c(=O)n1CC=C)C(C)(C)Cc1ccc(N=[N+]=[N-])cc1-2`, at Streptokinase, the IC50 came out at 190 nM. Further, the figures for the T/C (in the data set with Streptococcus pyogenes; in data set [1]) were 0.98 and 0.3, respectively.

As for `C#CCOCCSc1nc2c(c(=O)n1CC=C)C(C)(C)Cc1cc(OCCC3(C)N=N3)ccc1-2`, at Streptokinase, the concentration for half-maximal inhibition (IC50) was determined as 330 nM. Moreover, the T/C in the data set on Streptococcus pyogenes turned out to be 1.07; in data set [1] it was 0.49.

For the compound `C#CCOc1ccc2c(c1)CC(C)(C)c1c-2nc(SCCC2(C)N=N2)n(CC=C)c1=O`, the T/C in the data set on Streptococcus pyogenes came out at 1.02; in data set [1], 0.89.

Regarding `C#CCSc1nc2c(c(=O)n1CC=C)C(C)(C)Cc1cc(C(=O)c3ccccc3)ccc1-2`, the T/C in the data set with Streptococcus pyogenes is 1.09; in data set [1] it was 0.77.

As to `C#CCOCCOc1ccc2c(c1)CC(C)(C)c1c-2nc(SCCC2(C)N=N2)n(CC=C)c1=O`, the T/C in the data set with Streptococcus pyogenes turned out to be 1.01; in data set [1] it was 0.71.

In the case of `C=CCn1c(SCC)nc2c(c1=O)C(C)(C)Cc1ccc(OC)cc1-2`, the IC50 on Streptokinase is 1300 nM. The T/C with Streptococcus pyogenes amounted to 0.73; in data set [1] it was 0.1.

For `C#CCOCCSc1nc2c(c(=O)n1CC=C)C(C)(C)Cc1cc(C(=O)c3ccccc3)ccc1-2`, the IC50 at Streptokinase turned out to be 3800 nM. In addition, the T/C in the data set with Streptococcus pyogenes is 0.94; in data set [1] it was 0.51.

In the case of `C#CCSc1nc2c(c(=O)n1CC=C)C(C)(C)Cc1cc(OCCC3(C)N=N3)ccc1-2`, the T/C with Streptococcus pyogenes was 0.96; in data set [1], 1.07.

Values taken from ChEMBL document CHEMBL3124834, “Development of tag-free photoprobes for studies aimed at identifying the target of novel Group A Streptococcus antivirulence agents” (Bioorg Med Chem Lett, 2014).
